Assay results reported in ChEMBL document CHEMBL3352594 (J Med Chem, 2014).
Activity calls are given as the source filed them. The rule behind the calls is not given here.

Tests used:
[1] = Cytotoxicity against C57BL/6 mouse macrophages after 24 hrs by MTT assay; type: cell-based; details: C57BL/6, Macrophage
In short: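 Thioglycollate-elicited peritoneal macrophages from male C57BL/6 mice, 1 × 10^5 cells/well, adhered 2 h, then exposed to compounds 24 h. Washed, MTT (5 mg/mL in PBS) added 4 h at 37 °C, formazan dissolved in DMSO, absorbance 570 nm.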

Macrophage [2] = experiment: Inhibition of LPS-induced NO production in C57BL/6 mouse macrophages preincubated with compound for 1 hr before LPS challenge measured after 24 hrs by Griess method; type: functional, cell-based; details: C57BL/6, Macrophage
In short: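 Peritoneal macrophages harvested from male C57BL/6J mice 3 days after ip thioglycollate; 1 × 10^5 cells/well in RPMI-1640 + 5% newborn calf serum, nonadherent cells removed after 2 h. Compounds added 1 h before LPS 1 μg/mL; 24 h later supernatant nitrite read by Griess reagent at 570 nm against a nitrite standard curve. IC50 from ≥2 experiments in triplicate; selectivity index = cytotoxicity IC50 / NO-inhibition IC50.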

Macrophage [3] = experiment: Selectivity index, ratio of IC50 for C57BL/6 mouse macrophages to IC50 for LPS-induced NO production in C57BL/6 mouse macrophages
Macrophage [4] = experiment: Inhibition of intrinsic NO production in C57BL/6 mouse macrophages at 10 uM measured after 24 hrs by Griess method; type: functional, cell-based
In short: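 Unstimulated peritoneal macrophages (no LPS) cultured 2 h, then exposed to compound at 10 μM for 24 h. Supernatant nitrite measured by Griess assay at 570 nm against a standard curve; untreated, vehicle and LPS (1 μg/mL) wells as controls. Three independent experiments, mean ± SEM.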

Macrophage [5] = experiment: Inhibition of LPS-induced iNOS expression in C57BL/6 mouse macrophages preincubated at 1 uM for 1 hr before LPS challenge measured after 24 hrs by immunoblotting; type: functional, cell-based
In short: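 Male C57BL/6 peritoneal macrophages pretreated 1 h with compound at 1 μM, then LPS 1 μg/mL for 24 h. Lysates resolved on 10% SDS-PAGE and transferred to PVDF; blots probed with rabbit anti-iNOS and anti-β-actin (1:1000, overnight 4 °C), visualized by ECL. iNOS/β-actin ratio from densitometry; three independent experiments, mean ± SEM.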

Mus musculus [6] = experiment: Antiinflammatory activity in Kunming mouse assessed as inhibition of croton oil-induced ear edema at 10 umol/kg, po administered before challenge relative to vehicle-treated control; type: functional
In short: (§1)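 Male Kunming mice; croton oil applied topically to left ear at 0.4 mg/ear. Test agent or equal-volume vehicle given 1 h before (po 5, 10, 20 μmol/kg; sc 77, 154, 308 μmol/kg). Euthanized under pentobarbital 4 h after croton oil; 8 mm ear punches weighed, left minus right weight = edema; inhibition vs vehicle group. n = 10 (po) or 8–9 (sc); mean ± SEM.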

Mus musculus [7] = experiment: Antiinflammatory activity in Kunming mouse assessed as inhibition of croton oil-induced ear edema at 20 umol/kg, po administered before challenge relative to vehicle-treated control; type: functional; in short: as §1
Mus musculus [8] = experiment: Antiinflammatory activity in Kunming mouse assessed as inhibition of croton oil-induced ear edema at 5 umol/kg, po administered before challenge relative to vehicle-treated control; type: functional; in short: as §1
Mus musculus [9] = experiment: Antiinflammatory activity in specific pathogen-free COPD-like lung inflammation BALB/c mouse model assessed as inhibition of IL-8 level at 2 umol/kg/day, po for 35 days measured 24 hrs post last dose relative to vehicle-treated control; type: functional
In short: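 SPF male BALB/c mice (18−20 g) exposed to cigarette smoke 5 min twice daily (days 2–13, 15–35) plus 20 μg LPS in 30 μL saline (days 1, 14). Oral drug 2 μmol/kg daily for 35 days, 1 h before exposure. Killed ~24 h after last dose; lungs lavaged 3× with 0.8 mL ice-cold saline; IL-8 in BAL supernatant by ELISA; n = 8−11, mean ± SEM.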

Mus musculus [10] = experiment: Antiinflammatory activity in specific pathogen-free COPD-like lung inflammation BALB/c mouse model assessed as inhibition of IL-6 level at 2 umol/kg/day, po for 35 days measured 24 hrs post last dose relative to vehicle-treated control; type: functional, organism-based
In short: (§2)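 Male SPF BALB/c mice (18−20 g) exposed to cigarette smoke 5 min twice daily on days 2−13 and 15−35, with 20 μg LPS in 30 μL saline on days 1 and 14. Dosed orally 1 h before first exposure, daily for 35 days. Lungs lavaged 3× with 0.8 mL ice-cold saline about 24 h after last dose. Supernatant cytokines measured by ELISA. n = 8−11, mean ± SEM, Student's t test.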

Mus musculus [11] = experiment: Antiinflammatory activity in specific pathogen-free COPD-like lung inflammation BALB/c mouse model assessed as inhibition of eosinophils at 2 umol/kg/day, po for 35 days measured 24 hrs post last dose relative to vehicle-treated control; type: functional, organism-based
In short: (§3)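 Male SPF BALB/c mice (18−20 g) given cigarette smoke 5 min twice daily (days 2−13, 15−35) plus LPS 20 μg in 30 μL saline on days 1 and 14. Oral dosing 1 h before first exposure, daily for 35 days. BAL (3 × 0.8 mL ice-cold saline) collected about 24 h after final dose. Centrifuged pellet resuspended in 200 μL PBS and counted by hemocytometer for differential cells.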

[12] = Toxicity in Kunming mouse administered orally as single dose measured over 14 days; type: organism-based; details: in vivo, po
In short: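 SPF Kunming mice, half male and half female, fasted 16 h with water allowed, then weighed and randomized at 10/group. Single gavage dose (0.1 mL/10 g) at various doses, with solvent-only controls. Survival monitored for 14 days.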

Mus musculus [13] = experiment: Antiinflammatory activity in specific pathogen-free COPD-like lung inflammation BALB/c mouse model assessed as inhibition of white blood cells at 2 umol/kg/day, po for 35 days measured 24 hrs post last dose relative to vehicle-treated control; type: functional, organism-based; in short: as §3
Mus musculus [14] = experiment: Antiinflammatory activity in specific pathogen-free COPD-like lung inflammation BALB/c mouse model assessed as inhibition of neutrophils at 2 umol/kg/day, po for 35 days measured 24 hrs post last dose relative to vehicle-treated control; type: functional; in short: as §3
Mus musculus [15] = experiment: Antiinflammatory activity in specific pathogen-free COPD-like lung inflammation BALB/c mouse model assessed as inhibition of TNFalpha level at 2 umol/kg/day, po for 35 days measured 24 hrs post last dose relative to vehicle-treated control; type: functional, organism-based; in short: as §2
Mus musculus [16] = experiment: Antiinflammatory activity in specific pathogen-free COPD-like lung inflammation BALB/c mouse model assessed as inhibition of IL-1beta level at 2 umol/kg/day, po for 35 days measured 24 hrs post last dose relative to vehicle-treated control; type: functional, organism-based; in short: as §2
Mus musculus [17] = experiment: Antiinflammatory activity in Kunming mouse assessed as inhibition of croton oil-induced ear edema at 308 umol/kg, sc administered before challenge relative to vehicle-treated control; type: functional; in short: as §1
Mus musculus [18] = experiment: Antiinflammatory activity in Kunming mouse assessed as inhibition of croton oil-induced ear edema at 77 umol/kg, sc administered before challenge relative to vehicle-treated control; type: functional; in short: as §1
Mus musculus [19] = experiment: Antiinflammatory activity in Kunming mouse assessed as inhibition of croton oil-induced ear edema at 154 umol/kg, sc administered before challenge relative to vehicle-treated control; type: functional; in short: as §1

SMILES | IC50 [1] [nM] | IC50 (Macrophage [2]) [nM] | Ratio IC50 (Macrophage [3]) | inhibition (Macrophage [4]) | inhibition (Macrophage [5]) | further results
COC(=O)[C@]12OC[C@]34[C@H]([C@@H](O)[C@@H]1O)[C@@]1(C)CC(=O)C(OC(=O)c5ccccc5C(=O)OCCCCOc5no[n+]([O-])c5S(=O)(=O)c5ccccc5)=C(C)[C@@H]1C[C@H]3OC(=O)[C@H](OC(=O)C=C(C)C)[C@@H]24 | 1300 | 690 | 1.9 | – | – | –
CC(C)=CC(=O)O[C@H]1C(=O)O[C@@H]2C[C@H]3C(C)=C(O)C(=O)C[C@]3(C)[C@H]3[C@@H](O)[C@H](O)[C@]4(C(=O)O)OC[C@]32[C@@H]14 | > 10000 | > 10000 | – | Active | Active | –
COC(=O)[C@]12OC[C@]34[C@H]([C@@H](O)[C@@H]1O)[C@@]1(C)CC(=O)C(O)=C(C)[C@@H]1C[C@H]3OC(=O)[C@H](OC(=O)C=C(C)C)[C@@H]24 [BRUSATOL] | 140 | 50 | – | – | – | inhibition in vivo at 10 µmol/kg (Mus musculus [6]): 27.1%; inhibition in vivo at 20 µmol/kg (Mus musculus [7]): 46.8%; inhibition in vivo at 5 µmol/kg (Mus musculus [8]): 24.3%; inhibition in vivo at 2 µmol/kg (Mus musculus [9]): 46%
COC(=O)[C@]12OC[C@]34[C@H]([C@@H](O)[C@@H]1O)[C@@]1(C)CC(=O)C(OCc5ccc(OCc6c(-c7ccccc7)no[n+]6[O-])cc5)=C(C)[C@@H]1C[C@H]3OC(=O)[C@H](OC(=O)C=C(C)C)[C@@H]24 | > 10000 | 2100 | >4.7 | – | – | –
COC(=O)[C@]12OC[C@]34[C@H]([C@@H](O)[C@@H]1O)[C@@]1(C)CC(=O)C(OC(=O)CCC(=O)OCCCCOc5no[n+]([O-])c5S(=O)(=O)c5ccccc5)=C(C)[C@@H]1C[C@H]3OC(=O)[C@H](OC(=O)C=C(C)C)[C@@H]24 | 790 | 89 | 8.9 | inactive | – | inhibition (Mus musculus [10]): Active; inhibition (Mus musculus [11]): Active; inhibition in vivo at 10 µmol/kg (Mus musculus [6]): 39.9%; LD50 at 336 h [12]: 41.1 µmol/kg; inhibition (Mus musculus [13]): Active; inhibition in vivo at 20 µmol/kg (Mus musculus [7]): 53.9%; inhibition in vivo at 2 µmol/kg (Mus musculus [14]): 85%; inhibition (Mus musculus [15]): Active; inhibition in vivo at 5 µmol/kg (Mus musculus [8]): 29.4%; inhibition (Mus musculus [16]): Active
COC(=O)[C@]12OC[C@]34[C@H]([C@@H](O)[C@@H]1O)[C@@]1(C)CC(=O)C(OC(=O)CCC(=O)OCc5ccc(OCc6c(-c7ccccc7)no[n+]6[O-])cc5)=C(C)[C@@H]1C[C@H]3OC(=O)[C@H](OC(=O)C=C(C)C)[C@@H]24 | 150 | 47 | 3.2 | Active | – | –
CC(C)=CC(=O)O[C@H]1C(=O)O[C@@H]2C[C@H]3C(C)=C(O)C(=O)C[C@]3(C)[C@H]3[C@@H](O)[C@H](O)[C@]4(C(=O)OCc5ccc(OCc6c(-c7ccccc7)no[n+]6[O-])cc5)OC[C@]32[C@@H]14 | 3900 | 2200 | 1.8 | – | – | –
CC(C)=CC(=O)O[C@H]1C(=O)O[C@@H]2C[C@H]3C(C)=C(OC(=O)CCC(=O)OCCCCOc4no[n+]([O-])c4S(=O)(=O)c4ccccc4)C(=O)C[C@]3(C)[C@H]3[C@@H](O)[C@H](O)[C@]4(C(=O)O)OC[C@]32[C@@H]14 | > 10000 | 1300 | >7.6 | inactive | Active | –
CC(C)=CC(=O)O[C@H]1C(=O)O[C@@H]2C[C@H]3C(C)=C(OC(=O)CCC(=O)OCCCCOc4no[n+]([O-])c4S(=O)(=O)c4ccccc4)C(=O)C[C@]3(C)[C@H]3[C@@H](O)[C@H](OC(=O)CCC(=O)OCCCCOc4no[n+]([O-])c4S(=O)(=O)c4ccccc4)[C@]4(C(=O)O)OC[C@]32[C@@H]14 | > 10000 | 67 | >149 | inactive | Active | inhibition (Mus musculus [10]): Active; inhibition in vivo at 308 µmol/kg (Mus musculus [17]): 76.5%; inhibition (Mus musculus [11]): Active; inhibition in vivo at 10 µmol/kg (Mus musculus [6]): 6.4%; LD50 at 336 h [12]: > 3850 µmol/kg; inhibition (Mus musculus [13]): Active; inhibition in vivo at 77 µmol/kg (Mus musculus [18]): 31.4%; inhibition in vivo at 20 µmol/kg (Mus musculus [7]): 7.8%; inhibition in vivo at 154 µmol/kg (Mus musculus [19]): 61%; inhibition (Mus musculus [15]): Active; inhibition in vivo at 5 µmol/kg (Mus musculus [8]): 0.9%; inhibition in vivo at 2 µmol/kg (Mus musculus [9]): 48%; inhibition (Mus musculus [16]): Active
CC(C)=CC(=O)O[C@H]1C(=O)O[C@@H]2C[C@H]3C(C)=C(O)C(=O)C[C@]3(C)[C@H]3[C@@H](O)[C@H](O)[C@]4(C(=O)OCCCCOc5no[n+]([O-])c5S(=O)(=O)c5ccccc5)OC[C@]32[C@@H]14 | 3000 | 1100 | 2.7 | – | – | –
COC(=O)[C@]12OC[C@]34[C@H]([C@@H](O)[C@@H]1O)[C@@]1(C)CC(=O)C(O)=C(C)[C@@H]1C[C@H]3OC(=O)[C@H](OC(=O)CCC(=O)OCc1ccc(OCc3c(-c5ccccc5)no[n+]3[O-])cc1)[C@@H]24 | 820 | 380 | 2.2 | – | – | –
CC(C)=CC(=O)O[C@H]1C(=O)O[C@@H]2C[C@H]3C(C)=C(O)C(=O)C[C@]3(C)[C@H]3[C@@H](O)[C@H](OC(=O)CCC(=O)OCCCCOc4no[n+]([O-])c4S(=O)(=O)c4ccccc4)[C@]4(C(=O)O)OC[C@]32[C@@H]14 | > 10000 | 11000 | – | inactive | Active | –
COC(=O)[C@]12OC[C@]34[C@H]([C@@H](O)[C@@H]1O)[C@@]1(C)CC(=O)C(O)=C(C)[C@@H]1C[C@H]3OC(=O)[C@H](OC(=O)CCC(=O)OCCCCOc1no[n+]([O-])c1S(=O)(=O)c1ccccc1)[C@@H]24 | 1200 | 210 | 5.7 | – | – | –
